Consider 8 compounds from ChEMBL document CHEMBL4251706, “Elimination of HIV-1 Latently Infected Cells by Gnidimacrin and a Selective HDAC Inhibitor” (ACS Med Chem Lett, 2018).

Series [1] concerns Human immunodeficiency virus 1. Description: Reactivation of latent HIV1 infected in human J-Lat A2 cells assessed as increase in GFP positive cells at 1 uM after 72 hrs by flow cytometric analysis. The format is functional, organism-based. The method, boiled down:
(§1)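 J-Lat (A2) cells, 1x10^6 cells/well, incubated with the test agent at 37 °C for 72 h. GFP-expressing cells and percent viable cells measured by flow cytometry. Two independent experiments.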
Background: A flow cytometer gives signals particle by particle.

Series [2] relates to Human immunodeficiency virus 1. Description: Reactivation of latent HIV1 infected in human U1 cells assessed as increase in p24 production after 48 hrs by ELISA relative to vorinostat. It is filed as functional. The method, boiled down:
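U1 cells at 2x10^5 cells/ml incubated with a range of concentrations at 37 °C for 48 h. Supernatant p24 measured by HIV p24 ELISA. EC50 ± SD derived from 3 independent experiments.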

Series [3] can be described thus: Cytotoxicity against human J-Lat (A2) cells assessed as effect on cell viability at 1 uM after 72 hrs by flow cytometric analysis. The format is cell-based. The method, boiled down: as §1
Series [4] can be described thus: Cytotoxicity against human U937 cells assessed as reduction in cell viability after 48 hrs by CellTiter-Glo luminescent cell viability assay. It is filed as cell-based, U-937. The method, boiled down:
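U937 cells (HIV-1-negative parental line of U1) at 2x10^5 cells/ml exposed to a range of concentrations for 48 h at 37 °C. Viability read by CellTiter-Glo luminescence. CC50 ± SD derived from 3 independent experiments.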
In general terms: Cellular ATP, detected with luciferase, serves as a proxy for viable cell number.

Series [5] has as its system Human immunodeficiency virus 1. The series can be described thus: Reactivation of latent HIV1 infected in human U1 cells/uninfected U937 cell mixture assessed as increase in p24 production at 0.57 uM supplemented with fresh medium containing compound every 3 days for 18 days and subsequent dosing at day 18 post dose measured on day 21 by ELISA. (In an ELISA, binding on a coated surface is turned into a signal by an enzyme label.)

Series [6] can be described thus: Selectivity index, ratio of CC50 for human U937 cells to EC50 for reactivation of latent HIV1 infected in human U1 cells.
Series [7] concerns Human immunodeficiency virus 1. Description: Reactivation of latent HIV1 infected in human U1 cells/uninfected U937 cell mixture assessed as reduction in proviral DNA level at 0.57 uM supplemented with fresh medium containing compound every 3 days for 18 days measured post last dose by PCR analysis. It is filed as functional, organism-based. The method, boiled down:
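U1/U937 (1:4) cultures treated for 18 days with T20 present and refed with compound every 3 days. HIV-1 pol DNA (200 bp) amplified by PCR for 30 cycles, with B2M (779 bp, 25 cycles) as internal control. Products run on 2% agarose gels and densitometry expressed as the treated/DMSO ratio.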

The subject of series [8] is Human immunodeficiency virus 1. The series can be described thus: Reactivation of latent HIV1 infected in human U1 cells assessed as increase in p24 production after 48 hrs by ELISA. It is filed as functional, organism-based.
Series [9] is described as follows: Cytotoxicity against human Jurkat cells assessed as reduction in cell viability after 72 hrs by CellTiter-Glo luminescent cell viability assay. The format is cell-based.
For another series, the system named is PBMC. The series can be described thus: Induction of IFNgamma1 production in human PBMC at 3 uM after 2 days by ELISA. Conditions: 48 h. It is filed as cell-based.
The nature of series [10]: Cytotoxicity against human J-Lat (A2) cells assessed as effect on cell viability at 0.3 uM after 72 hrs by flow cytometric analysis. The format is cell-based. The method, boiled down: as §1
The nature of series [11]: Cytotoxicity against human J-Lat (A2) cells assessed as effect on cell viability at 0.5 nM after 72 hrs by flow cytometric analysis. The settings on record: 0.0005 µM. It is filed as cell-based. The method, boiled down: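 J-Lat (A2) cells, 1x10^6 cells/well, exposed to LRA(s) at 37 °C for 72 h; percent viable cells read by flow cytometry, two independent experiments.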

The subject of series [12] is Human immunodeficiency virus 1. The series can be described thus: Reactivation of latent HIV1 infected in human J-Lat A2 cells assessed as increase in GFP positive cells at 0.5 nM after 72 hrs by flow cytometric analysis. It is filed as functional, organism-based. The method, boiled down: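 J-Lat (A2) cells express GFP on latent HIV-1 activation; 1x10^6 cells/well incubated with LRA(s), alone or in pairs (HDAC inhibitor TPB 0.3 µM or TPyB 1.0 µM), at 37 °C for 72 h; GFP+ cell frequency by flow cytometry; two independent experiments, one-tailed t-test.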

For series [13], the target named is Histone deacetylase 3/Nuclear receptor corepressor 2 (HDAC3/NCoR2) (Homo sapiens) (UniProt O15379+Q9Y618). The series can be described thus: Inhibition of full length human C-terminal His-tagged HDAC3/N-terminal GST-tagged NCOR2 (395 to 489 residues) expressed in baculovirus infected Sf9 insect cells using substrate measured after 60 mins by colorimetric method.

Setting [14] is: U937 cells (CC50) and latent HIV-1 infected U1 cells (EC50).
The mark [15] stands for this setting: Human immunodeficiency virus 1, U1, 48 h, read-out: EC50.

Activity calls are given as the source filed them. The calls are words filed in the database; no cut-off is given here.

In general, CC50 refers to the concentration at which the toxic effect on the cells reaches its halfway point. Usually EC50 stands for the concentration that produces a half-maximal response. Take `CC(=O)Nc1ccc(C(=O)Nc2nc(-c3cccs3)ccc2N)cc1`: the result in [1], in series [5] and in series [7] was Active. Moreover, the “fold change (FC)” value in series [2] is on record as 1.3. In addition, the Activity result in [3] is “Non-Toxic”. Besides, the cytotoxic concentration (CC50) at 48 h in [4] worked out at 47300 nM. Also, in series [6] (setting [14]), the selectivity ratio was determined as 8.2. Also, the EC50 in [8] (setting [15]) came out at 5700 nM. Also, the CC50 at 72 h in series [9] came out at 44300 nM.
For `CC(=O)Nc1ccc(C(=O)Nc2cc(-c3cccs3)ccc2N)cc1`, the “fold change (FC)” value in series [2] was found to be 1.4. Also, the CC50 at 48 h in series [4] was 14000 nM. Also, the EC50 in [8] (setting [15]) was 930 nM. For the same compound, the Activity result (in the series on PBMC; in series [10]) was “Non-Toxic” in each case. For the same compound, in series [9], the CC50 at 72 h came out at 12600 nM.
On to `C/C=C(/C)C(=O)O[C@H]1C(C)=C[C@]23C(=O)[C@@H](C=C(CO)[C@@H](O)[C@]12O)[C@H]1[C@@H](C[C@H]3C)C1(C)C` [INGENOL MEBUTATE], for which the Activity result in [11] is listed as “Non-Toxic”. Besides, the “fold change (FC)” value in [2] is reported as 9.7. Besides, the half-maximal cytotoxic concentration (CC50) at 48 h in series [4] was over 200 nM. Moreover, the result in [12] was Active. Besides, the selectivity ratio in series [6] (setting [14]) was over 42. In [8] (setting [15]), the EC50 worked out at 4.8 nM.
Consider `Nc1ccccc1NC(=O)c1ccc(-c2cn(CCc3ccsc3)nn2)cc1`, for which the “fold change (FC)” value in series [2] was 0.12. Besides, the half-maximal cytotoxic concentration (CC50) at 48 h in series [4] amounted to 830 nM. The selectivity ratio in series [6] is 1.4. Moreover, the EC50 in series [8] (setting [15]) was found to be 600 nM. Besides, the inhibition entry in series [13] is “Active”.
In the case of `C/C=C1\NC(=O)[C@H]2CSSCC/C=C/[C@H](CC(=O)N[C@H](C(C)C)C(=O)N2)OC(=O)[C@H](C(C)C)NC1=O` [ROMIDEPSIN], the CC50 at 48 h in [4] was 0.73 nM. Further, the selectivity ratio in [6] (setting [14]) was determined as 0.66.
Take `Nc1cc(F)ccc1NC(=O)/C=C/c1cnn(C/C=C/c2ccccc2)c1`: the “fold change (FC)” value in [2] is 0. In addition, in series [8] (u1), the concentration giving a half-maximal response (EC50) entry was “Not Active”. Also, the inhibition result in [13] is “Active”.
On to `Nc1ccc(F)cc1NC(=O)c1ccc(CNC(=O)/C=C/c2cccnc2)cc1`, for which, in [2], the “fold change (FC)” value worked out at 1.5. For the same compound, in series [4], the 50% cytotoxic concentration (CC50) at 48 h worked out at 5000 nM. Besides, in series [6] (setting [14]), the selectivity ratio was found to be 3.6. Further, the EC50 in series [8] (setting [15]) was 1400 nM.
Regarding `O=C(CCCCCCC(=O)Nc1ccccc1)NO` [VORINOSTAT], the CC50 at 48 h in [4] is 780 nM.
